According to ChEMBL document CHEMBL4177752, “Discovery of Novel Schizocommunin Derivatives as Telomeric G-Quadruplex Ligands That Trigger Telomere Dysfunction and the Deoxyribonucleic Acid (DNA) Damage Response” (J Med Chem, 2018):
Active and inactive are the calls of the source. No cut-off for these calls is given here.

Key:
SiHa = assay: Antiproliferative activity against human SiHa cells after 48 hrs by MTT assay; type: functional, cell-based
Outline: (§1)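 Cells seeded at 5.0×10^3 per well and exposed to a range of compound concentrations for 48 h. MTT (2.5 mg/mL solution) was then added for 4 h, formazan was dissolved in DMSO, and OD was read at 570 nm. HL-60 was grown in RPMI-1640 with 10% FBS, the other lines in DMEM with 10% FBS, at 37 °C and 5% CO2. Triplicates; IC50 taken from mean OD versus concentration curves.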

HL-60 = assay: Antiproliferative activity against human HL60 cells after 48 hrs by MTT assay; type: functional, cell-based; conditions: HL-60, 48 h; outline: as §1
[1] = Binding affinity to hairpin duplex DNA (unknown origin) at 40 uM by SPR method
Outline: (§2)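 SPR: biotinylated HTG21 or hairpin DNA (200 nM) was folded in 50 mM Tris-HCl pH 7.4 with 100 mM KCl and captured to about 1,000 RU on an NLC chip against a blank reference cell. Ligand at 0.625–40 µM was injected at 25 µL/min (400 s association, 300 s dissociation) at 25 °C. The chip was regenerated with 1 M KCl and blank sensorgrams were subtracted.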

[2] = Stabilization of F10T hairpin duplex DNA (unknown origin) assessed as change in melting temperature at 1 uM by FRET assay
Outline: (§3)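 FRET melting: 0.2 µM F21T or F10T (FAM/TAMRA-labelled), with or without 1.0 µM ligand, in 10 mM Tris-HCl pH 7.4 with 60 mM KCl. Excitation 470 nm, emission 530 nm, read every 1 °C from 37–99 °C at 1 °C/min with a 30 s hold. ΔTm = Tm(DNA+ligand) − Tm(DNA).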

U2OS = assay: Antiproliferative activity against human U2OS cells after 48 hrs by MTT assay; type: functional, cell-based; outline: as §1
A549 = assay: Antiproliferative activity against human A549 cells after 48 hrs by MTT assay; type: functional, cell-based; conditions: A549, 48 h; outline: as §1
Quadruplex DNA [3] = assay: Binding affinity to HTG21 telomeric G-quadruplex DNA (unknown origin) by SPR method; type: nucleic-acid assay; outline: as §2
HeLa = assay: Antiproliferative activity against human HeLa cells after 48 hrs by MTT assay; type: functional, cell-based; outline: as §1
Quadruplex DNA [4] = assay: Stabilization of F21T telomeric G-quadruplex DNA (unknown origin) assessed as change in melting temperature at 1 uM by FRET assay; type: nucleic-acid assay; outline: as §3

Compound	IC50 (SiHa) [µM]	IC50 (HL-60) [µM]	Activity [1]	ΔTm [2] [°C]	IC50 (U2OS) [µM]	IC50 (A549) [µM]	Kd (Quadruplex DNA [3]) [µM]	IC50 (HeLa) [µM]	ΔTm (Quadruplex DNA [4]) [°C]
CN(C)CCCNc1ccc2c(=O)[nH]c(/C=C3\C(=O)Nc4cc(N5CCN(C)CC5)ccc43)nc2c1	11.5	4.3	inactive	0.1	14.1	19	> 40	49	16.5
CCN(CC)CCCNc1cc2nc(/C=C3\C(=O)Nc4ccccc43)[nH]c(=O)c2cc1F	23.4	7.5	inactive	0.1	12.6	8.6	> 40	> 50	10
CN(C)CCCNc1cc2nc(/C=C3\C(=O)Nc4cc(N5CCOCC5)c(F)cc43)[nH]c(=O)c2cc1F	> 50	3.4	inactive	0.1	> 50	> 50	> 40	30.1	11.9
CN1CCN(c2ccc3c(c2)NC(=O)/C3=C\c2nc3cc(NCCN4CCCC4)c(F)cc3c(=O)[nH]2)CC1	10.9	3.6	inactive	0.2	6.4	4.1	> 40	17.4	18.6
CN1CCN(c2cc3c(cc2F)/C(=C/c2nc4cc(NCCCN5CCCC5)c(F)cc4c(=O)[nH]2)C(=O)N3)CC1	9.4	2.9	inactive	0.3	16.4	25.3	7.9	9	23.6
CN1CCN(c2cc3c(cc2F)/C(=C/c2nc4cc(N5CCN(C)CC5)c(F)cc4c(=O)[nH]2)C(=O)N3)CC1	> 50	12.3	inactive	0.1	> 50	> 50	> 40	> 50	12.2
CN(C)CCCNc1cc2nc(/C=C3/C(=O)Nc4ccccc43)n(CCCN(C)C)c(=O)c2cc1F	30.5	8.2	inactive	0.1	28.4	18.2	> 40	27.1	9.2
CN(C)CCCN(C)c1cc2c(cc1F)/C(=C/c1nc3cc(NCCN(C)C)c(F)cc3c(=O)[nH]1)C(=O)N2	7.6	5.6	inactive	0.3	9.2	12.4	14	22.6	20.1
O=C1Nc2cc(N3CCOCC3)c(F)cc2/C1=C/c1nc2cc(NCCCN3CCCC3)c(F)cc2c(=O)[nH]1	42.5	3.8	inactive	0.3	> 50	> 50	> 40	> 50	8.4
CN1CCN(c2cc3c(cc2F)/C(=C/c2nc4cc(NCCCn5ccnc5)c(F)cc4c(=O)[nH]2)C(=O)N3)CC1	> 50	> 50	inactive	0.5	> 50	> 50	21	> 50	11.5
CCN(CC)CCCN1C(=O)/C(=C\c2nc3cc(N4CCN(C)CC4)c(F)cc3c(=O)[nH]2)c2ccccc21	> 50	13.2	inactive	0.3	> 50	> 50	> 40	> 50	5.8
CN1CCN(CCCNc2cc3nc(/C=C4\C(=O)Nc5cc(N6CCN(C)CC6)c(F)cc54)[nH]c(=O)c3cc2F)CC1	2.8	3.3	inactive	0.1	12.7	9.7	9.6	8.8	19.8
CN1CCN(c2ccc3c(c2)NC(=O)/C3=C\c2nc3cc(NCCN4CCCCC4)c(F)cc3c(=O)[nH]2)CC1	5.4	2.8	inactive	0.2	3.6	1.8	> 40	20.5	18.7
CN(C)CCCN(C)c1cc2c(cc1F)/C(=C/c1nc3cc(N4CCN(C)CC4)c(F)cc3c(=O)[nH]1)C(=O)N2	3.5	3.2	inactive	0.2	9.4	10.4	> 40	12.8	15.6
CN1CCN(c2cc3c(cc2F)/C(=C/c2nc4cc(NCCN5CCCC5)c(F)cc4c(=O)[nH]2)C(=O)N3)CC1	9.3	2.7	inactive	0.1	7.1	5.6	21	10.5	22.7
CN(C)CCCNc1cc2nc(/C=C3\C(=O)Nc4cc(N(C)CCCN(C)C)c(F)cc43)[nH]c(=O)c2cc1F	2.9	6.5	inactive	0.3	8.3	14.3	18	7.1	18.2
CCN(CC)CCNc1cc2nc(/C=C3\C(=O)Nc4cc(N5CCN(C)CC5)c(F)cc43)[nH]c(=O)c2cc1F	12.4	1.7	inactive	0.3	8.2	6.1	22	9	23.1
CN(C)CCNc1cc2nc(/C=C3\C(=O)Nc4cc(N5CCN(C)CC5)ccc43)[nH]c(=O)c2cc1F	3.4	7.8	inactive	0.2	6.3	2.2	> 40	15.7	18
CN(C)CCCNc1cc2nc(/C=C3\C(=O)Nc4ccccc43)[nH]c(=O)c2cc1F	17.1	3.2	inactive	0.2	18.7	14.8	> 40	13.4	11.8
